Assay [1] deals with T1, CLC-0 E166C/E127Q mutant (E127Q/K519) (Torpedo marmorata, UniProt P21564, C212S/E127Q/E166C).
T1 sequence (P21564 1-805 E127Q/E166C/C212S): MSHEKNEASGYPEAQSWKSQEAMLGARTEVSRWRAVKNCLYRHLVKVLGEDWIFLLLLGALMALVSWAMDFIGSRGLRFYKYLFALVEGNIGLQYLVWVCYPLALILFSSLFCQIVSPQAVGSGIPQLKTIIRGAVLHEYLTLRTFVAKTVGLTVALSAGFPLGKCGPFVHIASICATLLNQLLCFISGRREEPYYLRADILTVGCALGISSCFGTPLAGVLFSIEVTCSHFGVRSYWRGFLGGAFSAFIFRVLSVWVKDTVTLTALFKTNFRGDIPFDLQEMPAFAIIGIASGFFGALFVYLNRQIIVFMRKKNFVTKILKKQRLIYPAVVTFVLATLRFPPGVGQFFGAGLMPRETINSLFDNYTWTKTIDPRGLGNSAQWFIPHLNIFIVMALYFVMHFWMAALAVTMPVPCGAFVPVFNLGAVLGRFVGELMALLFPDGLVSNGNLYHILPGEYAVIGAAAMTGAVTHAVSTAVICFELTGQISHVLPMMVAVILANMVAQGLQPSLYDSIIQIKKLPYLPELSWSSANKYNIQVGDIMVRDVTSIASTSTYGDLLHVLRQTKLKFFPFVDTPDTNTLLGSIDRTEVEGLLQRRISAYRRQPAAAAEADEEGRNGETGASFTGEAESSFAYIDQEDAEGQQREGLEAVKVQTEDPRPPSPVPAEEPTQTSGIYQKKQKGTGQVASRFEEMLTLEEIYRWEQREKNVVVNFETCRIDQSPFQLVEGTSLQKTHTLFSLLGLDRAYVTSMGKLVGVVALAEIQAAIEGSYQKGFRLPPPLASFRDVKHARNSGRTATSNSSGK
Format: cell-based. Particulars: for IC50: read-out: Apparent affinity (K1/2). The gist of the method: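 CLC-0 mutants in the C212S background were transfected into HEK293 cells with lipofectamine and recorded 1–3 d later as excised inside-out patches. Both sides held 130 mM NaCl, 5 mM MgCl2, 10 mM HEPES and 1 mM EGTA, pH 7.4. CPA was perfused continuously onto the cytoplasmic face. Steady-state current over the last 10 ms was normalized to bracketing blocker-free controls and fitted to a Langmuir function for K1/2. Values are mean ± SEM of ~4–6 patches.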

Assay [2] has as its target T2, CLC-0 E166C/E127Q/K519M mutant (Torpedo marmorata, UniProt P21564, C212S/E127Q/E166C/K519M).
T2 sequence (P21564 1-805 E127Q/E166C/C212S/K519M): T1 sequence (P21564 1-805 E127Q/E166C/C212S) with K519M
Format: cell-based. Particulars: for IC50: read-out: Apparent affinity (K1/2). The gist of the method: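 CLC-0 mutants (C212S background) were lipofectamine-transfected into HEK293 cells and recorded 1–3 d later from inside-out patches. Pipette and bath contained 130 mM NaCl, 5 MgCl2, 10 HEPES and 1 EGTA (pH 7.4). Test compound was perfused onto the cytoplasmic side. A +80 mV prepulse preceded steps to steady state. The last-10-ms current was normalized to bracketing blocker-free controls and fitted to a Langmuir function for K1/2.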

Positions count from the first letter of the chain named. Like-named read-outs stand apart in the source and are kept apart here.

As to `O=C(O)COc1ccc(Cl)cc1` [CPA, p-chlorophenoxy acetate], the IC50 in assay [1] (−40 mV) turned out to be 491 ± 58 µM; in assay [1] (−60 mV), 228 ± 23 µM; in assay [1] (−80 mV) it was 113 ± 10 µM; in assay [1] (−100 mV), 57 ± 4 µM; in assay [1] (−120 mV), 33 ± 3 µM; in assay [1] (−140 mV) it was 21 ± 2 µM. Further, the IC50 in assay [1] (−160 mV) amounted to 15 ± 2 µM; in assay [2] (−40 mV), 457 ± 30 µM; in assay [2] (−60 mV), 240 ± 13 µM; in assay [2] (−80 mV), 132 ± 6 µM; in assay [2] (−100 mV), 75 ± 3 µM; in assay [2] (−120 mV), 47 ± 3 µM. The IC50 amounted to 31 ± 2 µM in assay [2] (−140 mV) and 22 ± 2 µM in assay [2] (−160 mV). For the same compound, the apparent koff in assay [1] (−160 mV) is 17.9 s⁻¹; in assay [2] (−160 mV), 11.4 s⁻¹. For the same compound, the figures for the apparent kon in assay [1] (−160 mV) and in assay [2] (−160 mV) were 760000 M⁻¹ s⁻¹ and 460000 M⁻¹ s⁻¹, respectively.

The record behind these values is publication PMC2606940 (The Journal of General Physiology, 2009).
